In ChEMBL document CHEMBL2062399, “Design, synthesis, and structure-activity relationships of a series of 2-Ar-8-methyl-5-alkylaminoquinolines as novel CRF₁ receptor antagonists” (Bioorg Med Chem Lett, 2012):

What was measured:
[1] = target: T1, Corticotropin-releasing factor receptor 1 (Homo sapiens, UniProt P34998); test: Antagonist activity at human CRF1 receptor expressed in HEK293 cells assessed as inhibition of CRF-stimulated intracellular cAMP accumulation after 30 mins by enzyme immunoassay; format: functional, cell-based
T1 sequence (P34998 whole entry): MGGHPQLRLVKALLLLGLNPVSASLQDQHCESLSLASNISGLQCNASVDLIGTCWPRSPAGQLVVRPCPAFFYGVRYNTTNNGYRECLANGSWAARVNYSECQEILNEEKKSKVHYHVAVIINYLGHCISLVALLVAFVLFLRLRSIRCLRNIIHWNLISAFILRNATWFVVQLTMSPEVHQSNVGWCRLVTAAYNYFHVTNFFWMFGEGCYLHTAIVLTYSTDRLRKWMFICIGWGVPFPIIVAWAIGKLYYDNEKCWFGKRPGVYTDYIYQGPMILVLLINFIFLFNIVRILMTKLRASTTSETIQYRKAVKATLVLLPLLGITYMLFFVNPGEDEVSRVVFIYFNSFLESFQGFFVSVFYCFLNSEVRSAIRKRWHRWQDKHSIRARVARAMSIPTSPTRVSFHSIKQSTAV
Outline: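 HEK293 cells stably expressing human CRF1, seeded at 5×10^4 cells/well in DMEM with 0.1% FBS and 1 mM IBMX. After 30 min preincubation, compound added for 30 min at 37 °C, then 1 nM human/rat CRF for 30 min at 37 °C. Lysed cAMP measured by EIA, basal subtracted, expressed as % of total production. IC50 from concentration-response curve.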

[2] = target: T1, Corticotropin-releasing factor receptor 1; test: Displacement of [125I]-CRF from human CRF1 receptor expressed in HEK293 cells after 2 hrs; format: cell-based
Outline: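 Scintillation proximity assay with HEK293 membranes expressing human CRF1 (5 µg/well), WGA-coated SPA beads and 0.1 nM [125I] human/rat CRF. Buffer pH 7.0 with 10 mM MgCl2, 2 mM EGTA, 1.5% BSA and protease inhibitors. Nonspecific binding with 0.4 µM unlabeled sauvagine. Incubated over 2 h at room temperature, then centrifuged and counted. Specific binding taken as % of total, IC50 from concentration-response curve.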

Rattus norvegicus = test: Inhibition of CRF-induced fecal pellet output in rat at 10 mg/kg, po administered 1 hr before CRF challenge by measuring decrease in fecal weight after 4 hrs; format: functional; conditions: Feces
Outline: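 Rats dosed orally at 10 mg/kg 1 h before intravenous CRF (10 µg/kg). Fecal weight measured 4 h after CRF injection and compared with the vehicle + CRF group. 6–7 rats/group, mean ± S.E.M., unpaired t test.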

SMILES	IC50 [1]	IC50 [2]	inhibition in vivo at 10 mg/kg (Rattus norvegicus)
COCCN(C)c1ccc(C)c2nc(-c3c(OC)cc(COC)cc3OC)c(C)cc12	174 nM	89 nM	
CCN(CC)c1ccc(C)c2nc(-c3c(OC)cc(COC)cc3OC)ccc12	381 nM	184 nM	
CCN(CC)c1ccc(C)c2nc(-c3c(OC)cc(COC)cc3OC)c(F)cc12	131 nM	144 nM	
CCN(CCOC)c1ccc(C)c2nc(-c3c(OC)cc(COC)cc3OC)c(C)cc12	23 nM	109 nM	
CCN(CC)c1ccc(C)c2nc(-c3c(OC)cc(COC)cc3OC)c(C)cc12	24 nM	79 nM	63%
COCc1cc(OC)c(-c2nc3c(C)ccc(N(CC4CC4)CC4CC4)c3cc2C)c(OC)c1	46 nM	88 nM	53%
COCc1cc(OC)c(-c2nc3c(C)ccc(N(CC4CCOCC4)CC4CC4)c3cc2C)c(OC)c1		286 nM	
CCCN(CCC)c1cccc2nc(-c3c(OC)cc(COC)cc3OC)c(C)cc12	97 nM	276 nM	
CCCN(CCC)c1ccc(C)c2nc(-c3c(OC)cc(COC)cc3OC)c(C)cc12	70 nM	88 nM	64%
COCCNc1ccc(C)c2nc(-c3c(OC)cc(COC)cc3OC)c(C)cc12		> 1000 nM	
CCCN(CCC)c1ccc(CC)c2nc(-c3c(OC)cc(COC)cc3OC)c(C)cc12	375 nM	115 nM	
COCc1cc(OC)c(-c2nc3c(C)ccc(N(CC4CC4)C4CCOCC4)c3cc2C)c(OC)c1		246 nM	
COCc1cc(OC)c(-c2nc3c(C)ccc(N(C)C)c3cc2C)c(OC)c1	> 1000 nM	212 nM	
CCN(CC)c1ccc(C)c2nc(-c3c(OC)cc(COC)cc3OC)c(Cl)cc12	45 nM	81 nM	
CCCN(CCC)c1ccc(C)c2nc(Oc3c(OC)cc(COC)cc3OC)c(C)cc12		> 1000 nM	
CCC(CC)Nc1ccc(C)c2nc(-c3c(OC)cc(COC)cc3OC)c(C)cc12		> 1000 nM	
